Results: article PMC8220551 (International Journal of Pharmaceutics: X, 2021)

Experiment: Permeation study in Kerski diffusion cells with PermeaPad biomimetic barrier
Type: in vitro ADME
Settings: in the investigated time interval (up to 60 min), pH 7.4, 37 °C
Outline: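 Drug-loaded minitablets, composite films or solutions (0.2 mg per 0.64 cm2) placed in donor; composites applied to buffer-moistened membrane. Acceptor: 10 mM dipotassium hydrogen phosphate, pH 7.4, stirred 350 rpm, 37 °C. Samples at 5, 10, 15, 20, 25, 30, 40, 50, 60 min with medium replacement. Quantified by HPLC with fluorescence detection (excitation 278 nm); mean ± SD, n = 3.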

NC(=O)CC[C@@H]1NC(=O)[C@H](Cc2ccccc2)NC(=O)[C@H](Cc2ccc(O)cc2)NC(=O)CCSSC[C@@H](C(=O)N2CCC[C@H]2C(=O)N[C@H](CCCN=C(N)N)C(=O)NCC(N)=O)NC(=O)[C@H](CC(N)=O)NC1=O [DDAVP, 1-desamino-8-D-arginin-vasopressin]
cumulative drug concentration permeated: ~2.6 μg/cm^2
